What was measured:
[1] = Cytotoxicity against human H9 cells by MTS assay; format: cell-based
293T = experiment: Inhibition of full-length X4 tropic HIV-1 clone pNL4-3 Vif/human APOBEC3G complex transfected in human 293T cells measured at 50 uM after 48 hrs by GFP-based fluorescence assay relative to control; format: cell-based
In short: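 This was the primary screen in 293T cells co-transfected with HA-Vif and A3G-GFP plasmids (Lipofectamine 2000) and given a single compound concentration. DMSO-only wells and A3G-GFP-only transfected wells served as controls. GFP was read after 48 h. A3G-GFP MFI fold change was scored as −, none or <1; +, 1–2; ++, 2–3; +++, >3.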

[2] = test system: Human immunodeficiency virus 1; experiment: Antiviral activity against X4 tropic HIV-1 clone pNL4-3 infected in H9 cells assessed as reduction in p24 antigen after 4 days by ELISA; format: functional, organism-based; settings: Human immunodeficiency virus 1, pNL4-3, H9, 96 h

Row | IC50 [2] [µM] | Compound | CC50 [1] [µM] | fold change (FC) (293T)
1 | 2.38 | CCN(CC)c1ccc(/C=C(\C#N)c2nc3ccccc3o2)cc1 | > 50 | 2
2 | > 50 | CCN(CC)c1ccc(/C=C(\C#N)c2nc3cc(C(=O)O)ccc3[nH]2)cc1 | > 50 | 2
3 | > 50 | CCN(CC)c1ccc(CC(C#N)c2nc3ccccc3[nH]2)cc1 (stereo unspecified) | > 50 | < 1
4 | 1.13 | CCN(CC)c1ccc(/C=C(\C#N)c2nc3cc(C(F)(F)F)ccc3[nH]2)cc1 | > 50 | 2
5 | 3.58 | CCN(CC)c1ccc(/C=C(\C#N)c2nc3cccnc3[nH]2)cc1 | > 50 | 2
6 | > 50 | CC(=O)Nc1ccc(/C=C(\C#N)c2nc3ccccc3[nH]2)cc1 | > 50 | < 1
7 | > 50 | N#C/C(=C\c1ccc(N2CCOCC2)cc1)c1nc2ccccc2[nH]1 | > 50 | > 3
8 | 0.72 | N#C/C(=C\c1ccc2[nH]ccc2c1)c1nc2ccccc2[nH]1 | > 50 | > 3
9 | 5.92 | CCN(CC)c1ccc(/C=C(\C#N)c2nc3ccccc3s2)cc1 | > 50 | > 3
10 | > 50 | CS(=O)(=O)c1ccc(/C=C(\C#N)c2nc3ccccc3[nH]2)cc1 | > 50 | < 1
11 | 0.29 | COc1cc(/C=C(\C#N)c2nc3ccccc3[nH]2)ccc1N(C)C | > 50 | 1
12 | > 50 | CN(C)c1ccc(/C=C(\C#N)c2nc3ccccc3[nH]2)c(O)c1 | > 50 | > 3
13 | 6.11 | CCN(CCO)c1ccc(/C=C(\C#N)c2nc3ccccc3[nH]2)cc1 | > 50 | 1
14 | 2.85 | COc1ccc(/C=C(\C#N)c2nc3ccccc3[nH]2)cc1 | > 50 | 2
15 | 1.04 | CCN(CC)c1ccc(/C=C(\C#N)c2nc3cc(C(C)(C)C)ccc3[nH]2)cc1 | > 50 | > 3
16 | 1.68 | CCN(CC)c1ccc(/C=C(\C#N)c2nc3cc(C(=O)OC)ccc3[nH]2)cc1 | > 50 | 2
17 | > 50 | COc1cc(OC)c(OC)cc1/C=C(\C#N)c1nc2ccccc2[nH]1 | > 50 | 1
18 | > 50 | COc1ccc(/C=C(\C#N)c2nc3ccccc3[nH]2)cc1OC | > 50 | 1
19 | 0.36 | N#C/C(=C\c1ccc2[nH]ncc2c1)c1nc2ccccc2[nH]1 | > 50 | 2
20 | > 50 | N#C/C(=C\c1ccc(N2CCCC2)cc1)c1nc2ccccc2[nH]1 | > 50 | < 1
21 | 1.25 | CCN(CC)c1ccc(/C=C(\C#N)c2nc3cc(Cl)c(Cl)cc3[nH]2)cc1 | > 50 | > 3
22 | > 50 | Cc1ccc(/C=C(\C#N)c2nc3ccccc3[nH]2)cc1 | > 50 | < 1
23 | > 50 | N#C/C(=C\c1ccc(-n2ccnc2)cc1)c1nc2ccccc2[nH]1 | > 50 | < 1
24 | > 50 | CC(C)c1ccc(/C=C(\C#N)c2nc3ccccc3[nH]2)cc1 | > 50 | < 1

Row | IC50 [2] [µM] | Compound | CC50 [1] [µM] | fold change (FC) (293T)
25 | 7.3 | CCN(CC)c1ccc(/C=C(\C#N)c2nc3ccncc3[nH]2)cc1 | > 50 | 2
26 | > 50 | CCN(CC)c1ccc(/C=C(\C#N)c2nc3cc(F)ccc3[nH]2)cc1 | > 50 | > 3
27 | > 50 | CCc1ccc(/C=C(\C#N)c2nc3ccccc3[nH]2)cc1 | > 50 | < 1
28 | > 50 | CCN(CC)c1ccc(/C=C(\C#N)c2nc3cc(Br)ccc3[nH]2)cc1 | > 50 | 2
29 | 1.09 | CCCN(CCC)c1ccc(/C=C(\C#N)c2nc3ccccc3[nH]2)cc1 | > 50 | 2
30 | > 50 | COc1cc(/C=C(\C#N)c2nc3ccccc3[nH]2)cc(OC)c1OC | > 50 | 1
31 | 1.5 | CCN(CC)c1ccc(/C=C(\C#N)c2nc3ccccc3[nH]2)c(O)c1 | > 50 | > 3
32 | 0.24 | CCN(CC)c1ccc2cc(-c3nc4ccccc4[nH]3)c(=O)oc2c1 | > 50 | > 3
33 | > 50 | CN1CCN(c2ccc(/C=C(\C#N)c3nc4ccccc4[nH]3)cc2)CC1 | > 50 | < 1
34 | 1.35 | CCN(CC)c1ccc(/C=C(\C#N)c2nc3cc(OC(F)(F)F)ccc3[nH]2)cc1 | > 50 | > 3
35 | > 50 | CCN(CC)c1ccc(/C=C(\C#N)c2nc3ccccc3n2CC)cc1 | > 50 | < 1
36 | > 50 | N#C/C(=C\c1ccc(-c2ccccc2)cc1)c1nc2ccccc2[nH]1 | > 50 | < 1
37 | > 50 | N#C/C(=C\c1ccc(C(=O)O)cc1)c1nc2ccccc2[nH]1 | > 50 | < 1
38 | > 50 | CCN(CC)c1ccc(/C=C(\C#N)c2nc3cc(Cl)ccc3[nH]2)cc1 | > 50 | 2
39 | 1.64 | CCN(CC)c1ccc(/C=C(\C#N)c2nc3cc(C)c(C)cc3[nH]2)cc1 | > 50 | > 3
40 | 2.68 | CCN(CC)c1ccc(/C=C(\C#N)c2nc3cc(N(C)C)ccc3[nH]2)cc1 | > 50 | 1
41 | > 50 | CCN(CC)c1ccc(/C=C(\C#N)c2nc3ccccc3n2C2CC2)cc1 | > 50 | < 1
42 | 4.42 | CCN(CC)c1ccc(/C=C(\C#N)c2nc3cc(OC)ccc3[nH]2)cc1 | > 50 | 2
43 | 0.75 | CCN(CC)c1ccc(/C=C(\C#N)c2nc3cc(SC)ccc3[nH]2)cc1 | > 50 | 2
44 | 0.51 | CN(C)c1ccc(/C=C(\C#N)c2nc3ccccc3[nH]2)cc1 | > 50 | 2
45 | > 50 | CCN(CC)c1ccc(/C=C(\C#N)c2nc3ccccc3n2C)cc1 | > 50 | < 1
46 | 3.3 | CC(C)N(c1ccc(/C=C(\C#N)c2nc3ccccc3[nH]2)cc1)C(C)C | > 50 | 2
47 | > 50 | CCN(CC)c1cccc(/C=C(\C#N)c2nc3ccccc3[nH]2)c1 | > 50 | < 1

From ChEMBL document CHEMBL3407469, “Development of benzimidazole derivatives to inhibit HIV-1 replication through protecting APOBEC3G protein” (Eur J Med Chem, 2015)
